# SKKanGAS inh: SKKanGAS growth inhibition; S. pyogenes SKKanGAS, kanamycin growth, BacTiter-Glo, 6 h; inhibition, % at 7.5 µM; actives 1.3% (n = 300,000); AID 1662;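 active = mean replicate score, as percent of positive control median, at least 50; inconclusive = mean below 50 but one replicate at or above 50; inactive = mean and every replicate below 50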;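 note: strain carries kanamycin resistance gene driven by streptokinase promoter and grows in 40 µg/ml kanamycin; loss of luminescence reflects streptokinase promoter inhibition or plain growth inhibition; 0% = median of DMSO wells and 100% = positive control at its reference dose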
# WT yeast gro inh: growth inhibition of WT yeast, mitochondrial fusion screen; mitochondrial fusion phenotypic screen, WT strain; inhibition, % at 10 µM; actives 2.1% (n = 190,000); in the data active = inhibition above about 58%; tested in S. cerevisiae
# Autophagy HCS: modulators of autophagy. calls only at 10 µM (by protocol). AID 463193. MEF GFP-LC3 puncta imaging; test concentration mostly 10 µM. actives 0.98% (n = 190,000);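 active = percentage of spot-positive cells more than 3 SD above its plate mean, without a fluorescence outlier flag or 80% toxicity; inconclusive = no clear call, values can overlap the other calls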;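 note: spot-positive cell cutoff set from DMSO-treated cells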
# Cl transport mod: modulates chloride dependent transport by human KCC2. KCC2 cells, thallium flux FluoZin-2 fluorescence. B-score of Tl+ flux slope (higher = more flux/activation; lower = inhibition) at 10 µM. actives 2.2% (n = 190,000). AID 1456;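 active = thallium flux slope and its plate-corrected score both differing from the plate sample mean at a set confidence after two filtering rounds, in either direction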;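 note: slope of fluorescence scaled to starting intensity during 10 to 20 s after thallium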
# Rad51 HR inh: blocks human Rad51 in homologous recombination; inhibition, % at 10 µM; AID 1385; actives 0.085% (n = 200,000); Q06609; hRad51 DNA strand exchange, fluorescence dequenching;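 active = inhibition above 40% at the single screening dose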;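 note: 0% = DMSO control wells and 100% = blanks with heterologous ssDNA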
# Target sequence (Q06609 whole entry, looked up): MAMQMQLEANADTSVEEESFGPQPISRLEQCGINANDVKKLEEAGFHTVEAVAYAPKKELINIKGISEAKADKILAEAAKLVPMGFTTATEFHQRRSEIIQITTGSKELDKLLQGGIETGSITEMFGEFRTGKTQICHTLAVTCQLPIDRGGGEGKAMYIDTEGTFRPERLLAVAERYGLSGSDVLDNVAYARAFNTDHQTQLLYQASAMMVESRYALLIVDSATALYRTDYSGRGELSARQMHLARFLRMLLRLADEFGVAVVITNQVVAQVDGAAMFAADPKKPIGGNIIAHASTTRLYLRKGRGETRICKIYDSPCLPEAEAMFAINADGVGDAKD
#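 material = hRad51 filaments on single-stranded DNA | reagent = Donor/quencher-labelled 47-bp dsDNA substrate | compound = 10 µM final, single point | schedule = strand-exchange reaction 15 min at room temperature | measured by = fluorescein emission 520 nm, excitation 485 nm | read-out basis = % inhibition versus plate control and blank means | benchmarks = plate controls and plate blanks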
# Insulin prom up: MIN6 insulin promoter up-regulation. MIN6 insulin promoter-GFP reporter, high-content imaging; active compounds read high. z-score at 5 µM. actives 0.3% (n = 190,000). AID 1625;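 active = z-score above 3 at 5 µM with at least 500 cells counted in the well; inconclusive = wells under 500 cells, flagged as cytotoxic or low count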
# KCC2 sec1: KCC2 (human) modulation, secondary assay; HEK293-KCC2, thallium flux, FluoZin2 fluorescence; active compounds read high; actives 15% (n = 3,700); shares compounds with Cl transport mod; normalised thallium flux (F/F0 slope) at 10 µM; AID 1713;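 active = thallium flux slope above the same plate's solvent-only control mean plus 3 SD; inconclusive = the two replicate wells disagree; inactive = no significant difference from solvent-only control wells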
# KCC2 bumet counter: thallium flux persisting under bumetanide in KCC2 cells, counter-screen secondary assay | shares compounds with Cl transport mod | HEK293-KCC2 + bumetanide/ouabain, thallium flux FluoZin2; active compounds read high | normalized thallium flux at 10 µM | actives 49% (n = 3,700);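 active = thallium entry rate above the same plate's blocked-transporter control wells by more than 3 SD; inconclusive = the two repeat wells disagree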;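 note: raw slope of fluorescence over initial fluorescence between 10 and 20 s after thallium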
# KCC2 sec2: KCC2 (human) modulation, second secondary assay; shares compounds with Cl transport mod; normalized thallium flux at 10 µM; actives 23% (n = 3,700); AID 1715; HEK293-KCC2, thallium flux FluoZin2 fluorescence; actives lie on both sides; F/F0 rise rate, 10–20 s post-thallium;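 active = thallium flux slope more than 3 SD above or below the plate's solvent-only control mean, mostly below; inconclusive = the two repeat wells disagreed; inactive = no significant shift from solvent-only controls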;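 note: raw slope with 0.1% DMSO as baseline and bumetanide as block control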
# HEK counter1: parental HEK flux effect, counter-screen; thallium flux rate (normalised fluorescence) at 10 µM; actives 46% (n = 3,700); shares compounds with Cl transport mod; HEK293 parental cells, thallium flux FluoZin2, ouabain; baseline-ratio fluorescence slope, 10–20 s after thallium;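 active = thallium flux rate significantly above the same plate's solvent-only control wells, beyond their mean plus 3 SD; inconclusive = the two replicate wells gave conflicting results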
# KCC2 retest ouab: confirmation of human KCC2 modulators with ouabain. shares compounds with Cl transport mod. HEK293-KCC2, thallium flux FluoZin2 fluorescence; bidirectional: low = inhibitor, high = activator. raw Tl+ flux slope (below DMSO = inhibition, above = activation) at 10 µM. actives 48% (n = 3,700);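 active = thallium flux slope beyond 3 SD from same-plate DMSO control mean in most replicates, usually higher, sometimes lower; inconclusive = repeat tests gave conflicting results; inactive = no significant difference from controls in most replicates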;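 note: slope of initial-normalized fluorescence between seconds 10 and 20 after thallium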
# HEK counter2: parental HEK flux effect, counter-screen 2; shares compounds with Cl transport mod; HEK293 parental, thallium flux FluoZin-2 fluorescence slope; thallium flux slope at 10 µM; actives 33% (n = 3,700); AID 1718;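 active = thallium flux slope above the same plate's solvent-control mean plus 3 SD in both duplicate wells; inconclusive = duplicate wells that disagreed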;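 note: run without ouabain in cells lacking the KCC2 cotransporter; slope of fluorescence scaled to its starting value between 10 and 20 s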
# Active calls of the source: *; i = inactive; ? = inconclusive; / = no result shown. Only some compounds are listed: those with a hit (about 4.2% of all), similar ones and a draw of the others.
SMILES,SKKanGAS inh,WT yeast gro inh,Autophagy HCS,Cl transport mod,Rad51 HR inh,Insulin prom up,KCC2 sec1,KCC2 bumet counter,KCC2 sec2,HEK counter1,KCC2 retest ouab,HEK counter2
CC(C)OCCCNC(=O)C(NS(=O)(=O)c1ccc2c(c1)c(=O)n(C)c(=O)n2C)c1ccccc1 (centres undefined),5,-3,i,-0.47,5,/,/,/,/,/,/,/
COc1ccc(CC(=O)Nc2ccc(-c3nc4cc(C)ccc4o3)c(O)c2)cc1OC,2,14,i,-5.4*,/,0.11,0.017,0.0048,0.03,0.0074,0.017,0.01
CCn1c(C)c(CS(=O)(=O)c2ccccc2)[nH]c1=O,-1,-15,i,0.57,1,-0.16,/,/,/,/,/,/
CCOc1ccc(N2CC(C(=O)NC3CCSC3=O)CC2=O)cc1 (centres undefined),4,/,/,/,/,/,/,/,/,/,/,/
CCOC(=O)c1c(NCc2ccccc2)n[nH]c1C,0,3,i,-0.78,8,-0.18,/,/,/,/,/,/
OCC[C@@H]1C[C@@H](O)[C@H](O)[C@@]2(OCCc3ccccc32)O1,10,/,/,/,/,/,/,/,/,/,/,/
O=C(Nc1nnc(-c2ccccc2)o1)Nc1ccccc1Cl,-1,8,i,20*,/,3.8*,?,0.032*,0.038,?,0.036*,?
Cc1ccc(C(=O)CSc2nnc(-c3ccco3)n2Cc2ccccc2)cc1,3,-7,i,-3.2*,-2,0.36,0.0063,0.0036,0.031,?,0.013*,0.011
CC(C)CNC(=S)NC(=O)c1csc([N+](=O)[O-])c1,11,/,/,31*,8,-0.41,?,0.069*,0.037,0.021*,0.036*,0.015*
CCc1ccc(NC(=O)CSc2nnnn2C)cc1,-1,/,/,/,/,/,/,/,/,/,/,/
N#C/C(=C\c1ccc(N2CCOCC2)o1)c1nc2ccccc2[nH]1,6,4,?,i,i,/,/,/,/,/,/,/
Cc1nc(NC(=O)c2ccccc2)sc1C,2,/,/,/,/,/,/,/,/,/,/,/
CCOC(=O)N1CCN(c2nc3ccccc3nc2C(C#N)S(=O)(=O)c2ccc(C)cc2)CC1 (centres undefined),8,-5,i,/,/,0.02,0.01,0.0062,0.027*,?,?,?
CCOC(=O)c1sc(N(Cc2ccccc2)C(=O)CCl)nc1C,-4,/,/,/,/,/,/,/,/,/,/,/
CCOc1ccc2nc(NC(=O)c3ccccn3)sc2c1,81*,/,/,6.4*,-4,-1.4,?,0.028*,0.028,0.013*,0.03*,?
O=C(O)c1ccc(/C=N/n2cc(-c3ccccc3)[nH]c2=S)cc1,4,/,/,1.1,-14,0.49,/,/,/,/,/,/
Cc1ccc(Cl)cc1N1CCN(S(=O)(=O)c2cc3c(cc2C)NC(=O)CO3)CC1,29,/,/,/,/,/,/,/,/,/,/,/
Cc1ccc(/C=C2\NC(=S)NC2=O)cc1[N+](=O)[O-],-1,-3,i,3*,3,-0.34,0.015,0.0041,0.03,0.007,0.018,0.0087
C/C(=C\C(=O)c1ccncc1)Nc1ccccc1O,0,-17,i,19*,-5,/,0.015*,0.024*,0.032,0.011*,0.029,0.011*
S=C(NCc1ccco1)N/N=C/c1ccccc1Cl,-12,-7,i,7.3*,-22,-0.14,0.0089,0.018*,0.031,0.0095*,0.034*,?
O=C(O)Cc1sc(Nc2cccc3ccccc23)nc1-c1ccc(Cl)cc1,4,/,/,/,/,/,/,/,/,/,/,/
CCCCC(=O)Nc1ccc(C(=O)NNC(=S)NC(=O)c2ccco2)cc1,?,-25,i,7.2*,6,0.02,0.011,0.031*,0.034,?,0.03*,?
Fc1ccc(-c2n[nH]c(=S)c3ccccc23)cc1,-7,10,i,14*,10,0.16,0.011,0.021*,0.034,0.016*,?,0.013*
CN(C)c1ccc(-c2nnn(Cc3ccccc3Br)n2)cc1,-17,-3,i,-4.3*,-2,-1.2,0.0093,0.011*,0.032,?,0.021,0.01
O=C(c1ccc(-c2ccccc2)cc1)C1CCCN(Cc2ccncc2)C1 (centres undefined),22,40,i,-4.1*,/,-1.1,0.0069,0.0049,0.025*,0.0079,?,0.011
SMILES,SKKanGAS inh,WT yeast gro inh,Autophagy HCS,Cl transport mod,Rad51 HR inh,Insulin prom up,KCC2 sec1,KCC2 bumet counter,KCC2 sec2,HEK counter1,KCC2 retest ouab,HEK counter2
Cc1ccc(-c2nn(-c3ccccc3)cc2/C=N/NC(=O)c2ccc(Br)o2)cc1,38,6,i,3.2*,-9,?,0.0078,0.0066*,0.033,0.01*,0.021,0.014*
CCC1(c2ccc(F)cc2)NC(=O)N(CC(=O)N(C)C2CCS(=O)(=O)C2)C1=O (centres undefined),-4,/,/,/,/,/,/,/,/,/,/,/
CCOc1ccccc1C1CC(c2ccc(F)cc2)Nc2nc(N)nn21 (centres undefined),3,10,/,-3.4*,5,0.35,0.0061,0.0051,0.027,0.0078,0.017,0.011
COC(=O)/C=C1\SC(=Nc2ccc(OC)cc2)NC1=O,-20,1,i,0.36,6,-0.37,/,/,/,/,/,/
CC(=O)C(Sc1ncnc2sc3c(c12)CCCC3)C(C)=O,48,76*,i,6.4*,-9,-0.32,0.015*,0.1*,0.029,0.018*,?,0.013*
O=C1CN(C(=O)NCCC(=O)NC2CCCCC2)c2ccccc2N1,0,/,/,/,/,/,/,/,/,/,/,/
N#C/C(=C/c1ccccc1)C(=O)NCc1ccccc1,12,0,i,0.15,-3,0.62,/,/,/,/,/,/
Cc1cc(NCc2ccccn2)n2nc(C)c(-c3ccccc3)c2n1,25,/,/,-1.2,19,-2.2,/,/,/,/,/,/
COc1ccccc1NC(=O)/C=C\c1ccco1,-2,/,/,/,/,/,/,/,/,/,/,/
